Experimental data: ChEMBL document CHEMBL2029228, “Antimalarial activity of 9a-N substituted 15-membered azalides with improved in vitro and in vivo activity over azithromycin” (J Med Chem, 2012)
Active and inactive are the calls of the source. The rule behind the calls is not given here.

How the values were obtained:
Plasmodium berghei [1] = assay: Antimalarial activity against Plasmodium berghei KBG173 infected in mouse assessed as decrease in parasitemia at 5 mg/kg, iv BID administered on day 3, 4 and 5 post infection measured on day 31 relative to control; format: functional, organism-based; set-up: dose 5 mg/kg
Procedure, shortened: (§1)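 Male mice (24–30 g) inoculated intraperitoneally with 5 × 10⁶ P. berghei KBG-173-infected erythrocytes; parasitemia about 1.0–3.7% by day 3. Dosing twice daily on days 3–5 postinfection. Blood smears negative on day 31 counted as cured, scored as cured/total mice (5 per dose). Mice losing ≥20% body weight sacrificed.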

Plasmodium berghei [2] = assay: Antimalarial activity against Plasmodium berghei KBG173 infected in mouse assessed as decrease in parasitemia at 1.25 mg/kg, iv BID administered on day 3, 4 and 5 post infection measured on day 31 relative to control; format: functional, organism-based; set-up: dose 1.25 mg/kg; procedure, shortened: as §1
Plasmodium berghei [3] = assay: Antimalarial activity against Plasmodium berghei KBG173 infected in mouse assessed as decrease in parasitemia at 2.5 mg/kg, iv BID administered on day 3, 4 and 5 post infection measured on day 31 relative to control; format: functional, organism-based; set-up: dose 2.5 mg/kg; procedure, shortened: as §1
Plasmodium berghei [4] = assay: Antimalarial activity against Plasmodium berghei KBG173 infected in mouse assessed as decrease in parasitemia at 5 mg/kg, ip BID administered on day 3, 4 and 5 post infection measured on day 31 relative to control; format: functional, organism-based; set-up: dose 5 mg/kg; procedure, shortened: as §1
Plasmodium berghei [5] = assay: Antimalarial activity against Plasmodium berghei KBG173 infected in mouse assessed as decrease in parasitemia at 2.5 mg/kg, ip BID administered on day 3, 4 and 5 post infection measured on day 31 relative to control; format: functional, organism-based; set-up: dose 2.5 mg/kg; procedure, shortened: as §1
Plasmodium berghei [6] = assay: Antimalarial activity against Plasmodium berghei KBG173 infected in mouse assessed as decrease in parasitemia at 1.25 mg/kg, ip BID administered on day 3, 4 and 5 post infection measured on day 31 relative to control; format: functional, organism-based; set-up: dose 1.25 mg/kg; procedure, shortened: as §1
Plasmodium falciparum = assay: Antimalarial activity against mefloquine-resistant Plasmodium falciparum TM91C235 assessed as [3H]hypoxanthine incorporation after 48 hrs; format: functional, organism-based
Procedure, shortened: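 Tritiated hypoxanthine incorporation assay (Desjardins method, Milhous modification) with 48 h drug exposure. Uses P. falciparum clone TM91C235 (Southeast Asian, mefloquine-resistant). Compounds 2-fold diluted over 11 concentrations. IC50 derived by nonlinear logistic dose-response fitting, averaged where multiple runs were done.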

[7] = Fraction unbound in CD1 mouse plasma at 5 mg/kg, iv; format: ADME, organism-based; set-up: dose 5 mg/kg, route intravenous
Procedure, shortened: (§2)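 Fraction unbound measured in mouse plasma by ultrafiltration at 1 μg/mL. Unbound clearance = blood clearance/fu, assuming blood/plasma ratio of 1. Blood clearance comes from male CD-1 mice dosed IV at 5 mg/kg, with tail-vein sampling up to 24 h and LC-MS/MS analysis.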

[8] = Volume of distribution at steady state in CD1 mouse at 5 mg/kg, iv; format: ADME, organism-based; set-up: dose 5 mg/kg, route intravenous; details: in vivo, read-out: Vdss
Procedure, shortened: (§3)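 Male CD-1 mice (N = 3 per route) dosed IV at 5 mg/kg or orally at 25 mg/kg while fasted, mostly in saline (2.5 mg/mL). Tail-vein blood taken up to 24 h, cardiac puncture at 30 h. Samples hemolyzed, protein-precipitated with acetonitrile plus internal standard, analysed by positive ESI LC-MS/MS.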

[9] = (§4) Half life in CD1 mouse at 5 mg/kg, iv; format: ADME, organism-based; set-up: dose 5 mg/kg, route intravenous; details: CD1, mouse, in vivo; procedure, shortened: as §3
[10] = Clearance at steady state in CD1 mouse at 5 mg/kg, iv; format: ADME, organism-based; set-up: dose 5 mg/kg, route intravenous; details: in vivo, read-out: CLss; procedure, shortened: as §3
Liver microsomes [11] = assay: Intrinsic clearance in rat liver microsomes assessed per gram of liver at 1 uM after 60 mins at pH 7.4 by LC-MS/MS analysis; format: ADME, Microsome; details: pH 7.4, 1 h
Procedure, shortened: (§5)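 Liver microsomes (0.5 mg protein/mL) in 50 mM potassium phosphate pH 7.4 with 1.0 μM compound at 37 °C for 60 min. Reaction started with NADP/glucose-6-phosphate/MgCl₂/G6PDH cofactor mix; solvent 1% final. LC-MS/MS read-out. CLi from first-order elimination constant by nonlinear regression, corrected for incubation volume, assuming 52.5 mg microsomal protein/g liver.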

Mus musculus [12] = assay: Unbound clearance in CD1 mouse at 5 mg/kg, iv; format: ADME, organism-based; set-up: dose 5 mg/kg, route intravenous; details: in vivo; procedure, shortened: as §2
[13] = Plasma protein binding in mouse at 1 ug/ml after 30 mins; format: ADME, cell-free; details: read-out: PPB (converted)
Procedure, shortened: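 Ultrafiltration on mouse plasma preincubated 15 min at 37 °C, compound spiked to 1 μg/mL final. Aliquots taken at 0 and 15 min, remainder spun through a 10 kDa filter for 30 min at 37 °C, 2850 g. Filtrate deproteinized and analysed by LC-MS/MS.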

Liver = assay: Intrinsic clearance in mouse liver microsomes assessed per gram of liver at 1 uM after 60 mins at pH 7.4 by LC-MS/MS analysis; format: ADME, Microsome; details: pH 7.4, 1 h; procedure, shortened: as §5
HepG2 = assay: Cytotoxicity against human HepG2 cells after 24 hrs by MTS assay; format: cell-based; details: HepG2, 24 h
Procedure, shortened: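 HepG2 cells kept in RPMI 1640 with 10% FBS plus antibiotics at 37 °C, 5% CO₂. 50 000 cells per well exposed to 10 two-fold serial dilutions for 24 h. MTS reagent then added for 2 h more, absorbance read at 490 nm, IC50 derived.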

Plasmodium berghei [14] = assay: Antimalarial activity against Plasmodium berghei KBG173 infected in mouse assessed as increase in mouse survival time at 5 mg/kg, iv BID administered on day 3, 4 and 5 post infection relative to azithromycin; format: functional
Procedure, shortened: (§6)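 Male mice (24−30 g) inoculated intraperitoneally with 5 × 10⁶ P. berghei KBG-173-infected erythrocytes; parasitemia 1.0–3.7% by day 3. IV dosing twice daily on days 3, 4 and 5 post-infection. Read-out is the survival time of the last animal alive. Mice blood-smear negative on day 31 counted as cured; mice losing ≥20% body weight sacrificed.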

[15] = Oral bioavailability in CD1 mouse at 25 mg/kg; format: ADME, organism-based; details: in vivo; procedure, shortened: as §3
Liver microsomes [16] = assay: Intrinsic clearance in human liver microsomes assessed per gram of liver at 1 uM after 60 mins at pH 7.4 by LC-MS/MS analysis; format: ADME, Microsome; details: pH 7.4, 1 h; procedure, shortened: as §5
Plasmodium berghei [17] = assay: Antimalarial activity against Plasmodium berghei KBG173 infected in mouse assessed as cured mouse at 5 mg/kg, iv BID administered on day 3, 4 and 5 post infection measured up to day 31; format: functional, organism-based; set-up: dose 5 mg/kg; procedure, shortened: as §1
Plasmodium berghei [18] = assay: Antimalarial activity against Plasmodium berghei KBG173 infected in mouse assessed as decrease in parasitemia at 15 mg/kg, iv BID administered on day 3, 4 and 5 post infection measured on day 31 relative to control; format: functional, organism-based; set-up: dose 15 mg/kg; procedure, shortened: as §1
Plasmodium berghei [19] = assay: Antimalarial activity against Plasmodium berghei KBG173 infected in mouse assessed as decrease in parasitemia at 10 mg/kg, ip BID administered on day 3, 4 and 5 post infection measured on day 31 relative to control; format: functional, organism-based; set-up: dose 10 mg/kg; procedure, shortened: as §1
Plasmodium berghei [20] = assay: Antimalarial activity against Plasmodium berghei KBG173 infected in mouse assessed as decrease in parasitemia at 20 mg/kg, ip BID administered on day 3, 4 and 5 post infection measured on day 31 relative to control; format: functional, organism-based; set-up: dose 20 mg/kg; procedure, shortened: as §1
Plasmodium berghei [21] = assay: Antimalarial activity against Plasmodium berghei KBG173 infected in mouse assessed as decrease in parasitemia at 20 mg/kg, iv BID administered on day 3, 4 and 5 post infection measured on day 31 relative to control; format: functional, organism-based; set-up: dose 20 mg/kg; procedure, shortened: as §1
Plasmodium berghei [22] = assay: Antimalarial activity against Plasmodium berghei KBG173 infected in mouse assessed as decrease in parasitemia at 10 mg/kg, iv BID administered on day 3, 4 and 5 post infection measured on day 31 relative to control; format: functional, organism-based; set-up: dose 10 mg/kg; procedure, shortened: as §1
Plasmodium berghei [23] = assay: Antimalarial activity against Plasmodium berghei KBG173 infected in mouse assessed as mouse survival time at 15 mg/kg, iv BID administered on day 3, 4 and 5 post infection; format: functional; procedure, shortened: as §6
Plasmodium berghei [24] = assay: Antimalarial activity against Plasmodium berghei KBG173 infected in mouse assessed as mouse survival time at 5 mg/kg, iv BID administered on day 3, 4 and 5 post infection; format: functional; procedure, shortened: as §6
Mus musculus [25] = assay: as §4; format: ADME, organism-based; set-up: dose 5 mg/kg, route intravenous; details: mouse, in vivo; procedure, shortened: as §3
Plasmodium berghei [26] = assay: Antimalarial activity against Plasmodium berghei KBG173 infected in mouse assessed as cured mouse at 15 mg/kg, iv BID administered on day 3, 4 and 5 post infection measured up to day 31; format: functional, organism-based; set-up: dose 15 mg/kg; procedure, shortened: as §1

| Compound | IC50 (Plasmodium falciparum) [nM] | fraction unbound [7] | Vd [8] [L/kg] | half-life [9] [h] | clearance [10] [mL/min/kg] | CL free (Mus musculus [12]) [mL/min/kg] | fraction unbound at 0.5 h, 1 ug/ml [13] | IC50 (HepG2) [nM] | Survival (Plasmodium berghei [14]) [days] | bioavailability [15] [%] | CLint (Liver microsomes [16]) [mL/min/g] | Activity (Plasmodium berghei [17]) | other results |
| --- | --- | --- | --- | --- | --- | --- | --- | --- | --- | --- | --- | --- | --- |
| CCN(CC)CCCC(C)Nc1ccnc2cc(Cl)ccc12 (configuration not stated) |  |  |  |  |  |  |  |  |  |  |  |  | Activity (Plasmodium berghei [1]): inactive; Activity (Plasmodium berghei [2]): inactive; Activity (Plasmodium berghei [3]): inactive; Activity (Plasmodium berghei [4]): inactive; Activity (Plasmodium berghei [5]): inactive; Activity (Plasmodium berghei [6]): inactive |
| CC[C@H]1OC(=O)[C@H](C)[C@@H](O[C@H]2C[C@@](C)(OC)[C@@H](O)[C@H](C)O2)[C@H](C)[C@@H](O[C@@H]2O[C@H](C)C[C@H](N(C)C)[C@H]2O)[C@](C)(O)C[C@@H](C)CN(CCCNCc2ccnc3ccccc23)[C@H](C)[C@@H](O)[C@]1(C)O | 165 | 0.57 | 4.9 | 8.7 | 10.2 | 18 | 0.57 | > 50000 | 3 | 19.5 | < 0.6 |  | CLint (Liver microsomes [11]): < 0.6 mL/min/g; CLint (Liver): < 0.6 mL/min/g |
| CC[C@H]1OC(=O)[C@H](C)[C@@H](O[C@H]2C[C@@](C)(OC)[C@@H](O)[C@H](C)O2)[C@H](C)[C@@H](O[C@@H]2O[C@H](C)C[C@H](N(C)C)[C@H]2O)[C@](C)(O)C[C@@H](C)CN(CCCNc2ccnc3cc(Cl)ccc23)[C@H](C)[C@@H](O)[C@]1(C)O |  |  |  |  |  |  |  |  |  |  |  | inactive | Activity (Plasmodium berghei [18]): Active; Activity (Plasmodium berghei [19]): inactive; Activity (Plasmodium berghei [20]): Active; Activity (Plasmodium berghei [21]): Active |
| CC[C@H]1OC(=O)[C@H](C)[C@@H](O[C@H]2C[C@@](C)(OC)[C@@H](O)[C@H](C)O2)[C@H](C)[C@@H](O[C@@H]2O[C@H](C)C[C@H](N(C)C)[C@H]2O)[C@](C)(O)C[C@@H](C)CN(C)[C@H](C)[C@@H](O)[C@]1(C)O [AZITHROMYCIN] |  | 0.69 | 8.8 |  | 16 | 23.2 |  | > 50000 |  | 72 |  | inactive | Activity (Plasmodium berghei [22]): inactive; Survival (Plasmodium berghei [23]): 19 days; Survival (Plasmodium berghei [24]): 17 days; t1/2 (Mus musculus [25]): 8.3 h; Activity (Plasmodium berghei [26]): inactive |
| CC[C@H]1OC(=O)[C@H](C)[C@@H](O[C@H]2C[C@@](C)(OC)[C@@H](O)[C@H](C)O2)[C@H](C)[C@@H](O[C@@H]2O[C@H](C)C[C@H](N(C)C)[C@H]2O)[C@](C)(O)C[C@@H](C)CN(CCC(=O)N[C@H](C)c2cccc3ccccc23)[C@H](C)[C@@H](O)[C@]1(C)O | 95 | 0.13 | 7.8 | 16.5 | 10.5 | 81 | 0.13 | > 30000 | -9 | 23.6 | 1.8 |  |  |
